Apaf1 activ – activators of human Apaf-1 apoptosome, primary screen, biochemical, DEVD-Rh110 fluorescence, uHTS; 330,000 tested, 0.31% active; Apoptotic protease-activating factor 1 (Homo sapiens), O14727; activity change, negative = activation, % at 20 µM; AID 489031, 2010; Apaf-1 apoptosome caspase-3 activation; stronger effect = lower value;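 active means activity change at or below -40% at 20 µM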
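System: Reconstituted apoptosome of Apaf-1, cytochrome c, caspase-9, procaspase-3 | Reagent: dATP, cytochrome c, and (Z-DEVD)2-Rh110 caspase-3 substrate | Times: 30 min compound preincubation and 50 min reaction, both room temperature | Detection: Caspase-3-released Rh110 fluorescence, 540 nm emission, 480 nm excitation | Measure: Caspase-3 activity via Apaf-1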
Rh110 act interf – Rh110 fluorescence interference by putative Apaf-1 activators, confirmation, artefact control for Apaf-1 activator project, biochemical, 20 µM. quenched caspase reaction, Ex480/Em540. shares compounds with Apaf1 activ. 980 tested, under 10 active. fluorescence interference (activity change), % at 20 µM, hits read low;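 active means mean activity change at or below -40% when tested at 20 µM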
Apaf-1 act conf – Apaf-1 activators, single-dose retest, confirmation, biochemical, fluorescence, DEVD-Rh110, 20 µM; shares compounds with Apaf1 activ; reconstituted apoptosome caspase-3 activity; stronger effect = lower value; activity change, negative = activation, % at 20 µM; 980 tested, 5% active;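 active means mean activity change at or below -40%, meaning activation of 40% or more, at 20 µM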
* = called active by the depositor. The list is a sample of the results.

Results for CC1=NN(c2ccccc2)C(=O)/C1=C\c1ccc(Oc2ccc([N+](=O)[O-])cc2[N+](=O)[O-])cc1 ?
Apaf1 activ: 92

How did OC(c1ccccc1)c1cccnc1 (centres undefined) do in these assays?
Apaf1 activ: -54*; Rh110 act interf: -7; Apaf-1 act conf: 9

How did CCN(CCCNC(=O)CCn1c(=O)[nH]c2ccccc2c1=O)c1ccccc1 do in these assays?
Apaf1 activ: -505*; Rh110 act interf: -1; Apaf-1 act conf: 13

What do the screens show for `COc1ccc(O)c(C(=O)c2cc(C#N)c(=O)n(-c3c(C)n(C)n(-c4ccccc4)c3=O)c2)c1`?
Apaf1 activ: -40*; Rh110 act interf: 4; Apaf-1 act conf: 13

What do the screens show for `CC(=O)OC1=C(O)C(=O)c2ccccc2C1=O`?
Apaf1 activ: 59

How did COC(=O)c1ccc(NC(=S)N2CCN(Cc3ccc(Cl)cc3)CC2)cc1 do in these assays?
Apaf1 activ: -350*; Rh110 act interf: 7; Apaf-1 act conf: 10

Results for CCOC(=O)C1=C(C)OC2(O)c3ccccc3C(=O)C12O (centres undefined) ?
Apaf1 activ: 88

How did Cc1[nH]n(-c2ccccc2)c(=O)c1N=Nc1cccc(S(=O)(=O)N2CCOCC2)c1 do in these assays?
Apaf1 activ: 46

How did COc1cccc(N2C(=O)CC(Nc3ccc(N4CCOCC4)cc3)C2=O)c1 (centres undefined) do in these assays?
Apaf1 activ: -393*; Rh110 act interf: 1; Apaf-1 act conf: 16

How did Cc1ccccc1NC1=C/C(=N\S(=O)(=O)c2ccc(C(=O)O)cc2)c2ccccc2C1=O do in these assays?
Apaf1 activ: 97

How did CCN1CCN(Cc2ccc(NC(=O)c3ccc(C)c(NC(=O)C(=O)c4c[nH]c5ccccc45)c3)cc2C(F)(F)F)CC1 do in these assays?
Apaf1 activ: 74

What do the screens show for `CC1(C)Nc2ccc(O)cc2-c2c1ssc2=S`?
Apaf1 activ: 51

Results for CN(C)c1cccc2cccc(N(C)C)c12 ?
Apaf1 activ: 89

Results for CCCCCCSc1ccc([C@@H]2[C@H]3C(=O)N(CC)C(=O)[C@H]3[C@]3(C(=O)OC)CCCN23)cc1 ?
Apaf1 activ: -225*; Rh110 act interf: 5; Apaf-1 act conf: 13

How did Cc1ccc2[nH]c(=O)c(C(c3nnnn3CC3CCCO3)N3CCc4ccccc4C3)cc2c1 (centres undefined) do in these assays?
Apaf1 activ: 66

Results for Cc1ccc(CN(C)C(=O)CSc2nnc3n2CCCCC3)c(C)c1 ?
Apaf1 activ: -42*; Rh110 act interf: -8; Apaf-1 act conf: 6

Results for O=C(Cn1cc2c(n1)CCCC2)NCCCN1CCCC1 ?
Apaf1 activ: 41

How did O=C(O)c1ccccc1-c1ccc(/C=c2\sc3nc4cc(Br)cnc4n3c2=O)o1 do in these assays?
Apaf1 activ: 72

How did CCN1CCN(CCNC(=O)c2ccc3nc(-c4cccc(C)c4)c(-c4cccc(C)c4)nc3c2)CC1 do in these assays?
Apaf1 activ: 47

How did COCCCC/C(=N\OCCN)c1ccc(C(F)(F)F)cc1 do in these assays?
Apaf1 activ: 44

What do the screens show for `O=C(Nc1ccccc1OC(F)F)c1oc2ccccc2c1COc1ccccc1`?
Apaf1 activ: -180*; Rh110 act interf: 4; Apaf-1 act conf: 12

What do the screens show for `FC(F)(F)C1=Nc2cccc3cccc(c23)N1`?
Apaf1 activ: 66

What do the screens show for `COC(=O)c1cccc(-c2ccc(C(c3c(C)[nH][nH]c3=O)c3c(C)[nH][nH]c3=O)o2)c1`?
Apaf1 activ: 81

Results for COc1cccc(N2CCN(C(=O)c3ccc(=O)oc3)CC2C)c1 (centres undefined) ?
Apaf1 activ: -332*; Rh110 act interf: -7; Apaf-1 act conf: 9

How did CC(C)c1ccc(-n2nc3ccc(N)cc3n2)cc1 do in these assays?
Apaf1 activ: 63

What do the screens show for `CC(Oc1ccc2c(-c3ccccc3)cc(=O)oc2c1)C(=O)NCC1CCC(C(=O)O)CC1` (centres undefined)?
Apaf1 activ: -1

How did Nc1cccc2nsnc12 do in these assays?
Apaf1 activ: 68

Results for O=C(Nc1ccc(Oc2ccccc2)cc1)C1CCN(c2c3c(nc4ncnn24)CCC3)CC1 ?
Apaf1 activ: 41

From PubChem BioAssay
